In data set [1] the target is T1, α-glucosidase (Saccharomyces cerevisiae, UniProt P53341). The note with it: read-out: α-glucosidase IC50; Fig. 1; cited from earlier work.
In data set [2] the target is T1, α-glucosidase. Conditions: kinetic studies; cited from earlier work.
Data set [3] concerns the target α-Glucosidase (derived from Saccharomyces cerevisiae; EC3.2.1.20) (Saccharomyces cerevisiae, UniProt P53341). The data set can be described thus: In vitro α-glucosidase inhibitory study. The data set is classed as biochemical.
In data set [4] the test system is normal cell lines. The note with it: cited from earlier work.
The conditions of data set [5]: cited from earlier work.
Data set [6] addresses T1, α-glucosidase. Put plainly: Kinetic studies of α-glucosidase. Type of data set: biochemical.
Data set [7] relates to male Wistar rats. The data set can be described thus: In vivo hypoglycemic activity assay. On the set-up: species or system rat. Conditions: for blood glucose effect (area under curve) vs negative control: sucrose 7.5 g/kg, one-way ANOVA. A digest of the protocol:
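Sucrose 7.5 g/kg was given 30 min later. Tail-vein glucose measured by glucometer at 0, 30, 45, 60 and 120 min. Area under curve compared by one-way ANOVA; mean ± SD.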

Data set [8] addresses T1, α-glucosidase. The data set can be described thus: Thermodynamic analysis of the binding of compound 8g to α-glucosidase. The essentials: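 Fluorescence intensity of yeast α-glucosidase at 340 nm followed over 298–338 K, with or without test compound (pH 6.8), under a two-state N↔U model. Denatured fraction, apparent K and ΔG° = −RT ln K were calculated, then fitted to the integrated Gibbs–Helmholtz equation (ΔCp 11.6 kJ/mol K). This gave Tm (half-denatured), ΔH°m and ΔS°m, with ΔH = TmΔS.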

In data set [9] the target is T1, α-glucosidase. Put plainly: Fluorescence spectroscopy measurements. Type of data set: binding. The note with it: 0–500 nM, excitation 280 nm, phosphate buffer pH 6.8. A digest of the protocol:
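Fixed amount of yeast α-glucosidase in 3.0 ml with test compound at 0–500 nM, equilibrated 10 min. Steady-state emission spectra recorded 300–500 nm with excitation at 280 nm in a 1.0 cm quartz cell. Buffer-only spectra without enzyme subtracted as background.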

“Also recorded” adds a separate entry of the source.

As a reminder, the IC50 is the concentration that inhibits the measured activity by half. A word on the Ki: it is the dissociation constant of the complex between target and ligand, obtained from inhibition or displacement. Lower therefore signals tighter binding.

α-Glucosidase (derived from Saccharomyces cerevisiae; EC3.2.1.20), sequence (P53341 whole entry): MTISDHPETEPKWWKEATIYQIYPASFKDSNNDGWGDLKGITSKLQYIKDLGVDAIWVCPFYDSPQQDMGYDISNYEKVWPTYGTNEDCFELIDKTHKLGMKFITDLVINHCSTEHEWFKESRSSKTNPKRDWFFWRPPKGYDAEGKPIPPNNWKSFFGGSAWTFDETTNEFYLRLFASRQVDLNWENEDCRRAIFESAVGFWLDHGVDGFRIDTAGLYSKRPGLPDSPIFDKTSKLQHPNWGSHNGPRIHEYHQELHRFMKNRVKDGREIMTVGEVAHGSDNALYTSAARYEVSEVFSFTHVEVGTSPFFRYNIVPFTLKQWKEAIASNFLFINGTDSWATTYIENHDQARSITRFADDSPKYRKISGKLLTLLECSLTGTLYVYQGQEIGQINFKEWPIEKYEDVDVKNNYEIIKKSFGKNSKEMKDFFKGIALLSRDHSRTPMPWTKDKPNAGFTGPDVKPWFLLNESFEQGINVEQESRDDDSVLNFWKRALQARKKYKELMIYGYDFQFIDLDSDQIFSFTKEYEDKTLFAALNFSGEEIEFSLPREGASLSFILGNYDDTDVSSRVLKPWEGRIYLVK
T1 sequence (P53341 whole entry): as above

For `O=C(Cn1c(-c2ccc(Cl)cc2)nc2ccccc2c1=O)NN=Cc1cn(-c2ccccc2)nc1-c1ccc(Br)cc1` [E, N’-((3-(4-bromophenyl)−1-phenyl-1H-pyrazol-4-yl)methylene)−2-(2-(4-chlorophenyl)−4-oxoquinazolin-3(4H)-yl)acetohydrazide], the IC50 in data set [1] is 60.5 µM. The “mechanism of α-glucosidase inhibition” value in data set [2] is “competitive mechanism”.
As to `COc1cccc(-c2cc(C(=O)NN=CC(O)C(O)C(O)C(O)CO)n[nH]2)c1` (stereo not drawn) [Compound 8k, 5-(3-Methoxyphenyl)-N’-(2,3,4,5,6-pentahydroxyhexylidene)−1H-pyrazole-3-carbohydrazide], half-maximal inhibition in data set [3] (IC50) was put at 2.3 µM.
In the case of `O=C(NN=CC(O)C(O)C(O)C(O)CO)c1cc(-c2ccc(Cl)cc2)[nH]n1` (stereo not drawn) [Compound 8e, 5-(4-Chlorophenyl)-N’-(2,3,4,5,6-pentahydroxyhexylidene)−1H-pyrazole-3-carbohydrazide], in data set [3], the IC50 was found to be 1 µM.
On to `COc1ccc(-c2cc(C(=O)NN=CC(O)C(O)C(O)C(O)CO)n[nH]2)cc1` (stereo not drawn) [Compound 8l, 5-(4-Methoxyphenyl)-N’-(2,3,4,5,6-pentahydroxyhexylidene)−1H-pyrazole-3-carbohydrazide], for which, in data set [3], half-maximal inhibition (IC50) required 2.3 µM.
Regarding `COc1ccc(-c2cc(C(=O)NN=CC(O)C(O)C(O)C(O)CO)n[nH]2)cc1OC` (stereo not drawn) [Compound 8m, 5-(3,4-Dimethoxyphenyl)-N’-(2,3,4,5,6-pentahydroxyhexylidene)−1H-pyrazole-3-carbohydrazide], it took 438.6 ± 0.1 µM to reach half-maximal inhibition in data set [3] (IC50).
For `O=C(NN=Cc1cn(-c2ccccc2)nc1-c1ccc([N+](=O)[O-])cc1)c1cc2ccccc2o1` [B, N’-((3-(4-nitrophenyl)−1-phenyl-1H-pyrazol-4-yl)methylene)benzofuran-2-carbohydrazide], the “cytotoxicity to normal cell lines” value in data set [4] was “non-toxic”.
With `COc1ccc(/C=C/c2cc(O)cc(OC3OC(CO)C(O)C(O)C3O)c2)cc1O` (stereo not drawn) [F, 2-(3-hydroxy-5-((E)−3-hydroxy-4-methoxystyryl)phenoxy)−6-(hydroxymethyl)tetrahydro-2H-pyran-3,4,5-triol], in [5], the bioavailability result is reported as “very low” and the toxic effects entry was “no toxic effects”.
Regarding `O=C(NN=CC(O)C(O)C(O)C(O)CO)c1cc(-c2ccccc2)[nH]n1` (stereo not drawn) [Compound 8a, N’-(2,3,4,5,6-Pentahydroxyhexylidene)−5-phenyl-1H-pyrazole-3-carbohydrazide], in [3], inhibition was half-maximal at 1.2 µM (IC50).
Turning to `O=C(NN=CC(O)C(O)C(O)C(O)CO)c1cc(-c2ccc([N+](=O)[O-])cc2)[nH]n1` (stereo not drawn) [Compound 8h, 5-(4-Nitrophenyl)-N’-(2,3,4,5,6-pentahydroxyhexylidene)−1H-pyrazole-3-carbohydrazide], half-maximal inhibition in data set [3] (IC50) was put at 80.5 ± 0.7 µM.
Same read-out and setting: the value for `O=C(NN=CC(O)C(O)C(O)C(O)CO)c1cc(-c2ccc(Br)cc2)[nH]n1` (stereo not drawn) [Compound 8f, 5-(4-Bromophenyl)-N’-(2,3,4,5,6-pentahydroxyhexylidene)−1H-pyrazole-3-carbohydrazide] was 35.2 ± 0.5 µM.
As for `Cc1ccc(-c2cc(C(=O)NN=CC(O)C(O)C(O)C(O)CO)n[nH]2)cc1` (stereo not drawn) [Compound 8j, N’-(2,3,4,5,6-Pentahydroxyhexylidene)−5-(p-tolyl)−1H-pyrazole-3-carbohydrazide], the IC50 in data set [3] was 36.4 ± 0.2 µM.
For the compound `O=C(NN=CC(O)C(O)C(O)C(O)CO)c1cc(-c2ccc(Cl)cc2Cl)[nH]n1` (stereo not drawn) [Compound 8g, 5-(2,4-Dichlorophenyl)-N’-(2,3,4,5,6-pentahydroxyhexylidene)−1H-pyrazole-3-carbohydrazide], the Ki in data set [6] was 0.46 µM. Moreover, in data set [6] (Lineweaver-Burk plot: Km increased, Vmax unchanged), the type of inhibition entry was “competitive manner; also recorded: competitive inhibitor”. For the same compound, in data set [7] (doses comparable to acarbose), the “blood sugar levels in rats” value is on record as “capable of lowering blood sugar levels; also recorded: effectively reduced”. Besides, the “blood glucose effect (area under curve) vs negative control” value is “did not significantly differ” in data set [7] (rat, oral 2.5 mg/kg); “significantly different” in data set [7] (rat, oral 5 mg/kg, p-value < 0.05); “significantly different” in [7] (rat, oral 10 mg/kg, p-value < 0.05). For the same compound, the “effectiveness of 5 and 10 mg/kg doses vs each other and vs acarbose (5 mg/kg)” value in [7] (rat, oral, sucrose tolerance test) is listed as “did not significantly differ”. For the same compound, the “Tm of α-glucosidase” value in [8] (60 nM compound) was 314 K; in data set [8] (250 nM compound), 309 K; in [8] (500 nM compound), 304 K. The “ΔSm° of α-glucosidase denaturation” value is listed as 328.6 J mol^−1 K^−1 in data set [8] (60 nM compound), 466.9 J mol^−1 K^−1 in data set [8] (250 nM compound) and 516.4 J mol^−1 K^−1 in data set [8] (500 nM compound). The “ΔHm° of α-glucosidase denaturation” value in data set [8] (500 nM compound) is 37.55 kcal/mol. Moreover, the “fluorescence intensity of α-glucosidase” value in data set [9] was “increased intensity”. Besides, the “shift in the emission wavelength (λmax 340 nm)” value in data set [9] is “did not show significant shift”. The compound also had an IC50 in [3] of 0.5 µM. In addition, the “inhibition of α-glucosidase, times more potently than acarbose” value in data set [3] (relative to acarbose) was 1500 times.
Regarding `Cc1cccc(-c2cc(C(=O)NN=CC(O)C(O)C(O)C(O)CO)n[nH]2)c1` (stereo not drawn) [Compound 8i, N’-(2,3,4,5,6-Pentahydroxyhexylidene)−5-(m-tolyl)−1H-pyrazole-3-carbohydrazide], the IC50 in data set [3] turned out to be 12.1 ± 0.5 µM.
With `O=C(NNC1OC(CO)C(O)C(O)C1O)c1cc(-c2ccccc2)on1` (stereo not drawn) [H, 5-phenyl-N’-(3,4,5-trihydroxy-6-(hydroxymethyl)tetrahydro-2H-pyran-2-yl)isoxazole-3-carbohydrazide], the IC50 in data set [1] is 292 µM.
`O=C(NN=CC(O)C(O)C(O)C(O)CO)c1cc(-c2ccc(F)cc2)[nH]n1` (stereo not drawn) [Compound 8d, 5-(4-Fluorophenyl)-N’-(2,3,4,5,6-pentahydroxyhexylidene)−1H-pyrazole-3-carbohydrazide] yielded an IC50 in data set [3] of 60.6 ± 1 µM.
On to `O=C(NN=CC(O)C(O)C(O)C(O)CO)c1cc(-c2ccccc2Cl)[nH]n1` (stereo not drawn) [Compound 8c, 5-(2-Chlorophenyl)-N’-(2,3,4,5,6-pentahydroxyhexylidene)−1H-pyrazole-3-carbohydrazide], for which, in [3], the IC50 is 4.2 ± 0.1 µM.
On to `O=C(NN=CC(O)C(O)C(O)C(O)CO)c1cc(-c2ccccc2F)[nH]n1` (stereo not drawn) [Compound 8b, 5-(2-Fluorophenyl)-N’-(2,3,4,5,6-pentahydroxyhexylidene)−1H-pyrazole-3-carbohydrazide], for which the IC50 in data set [3] was found to be 53.9 ± 1.2 µM.

These data come from paper PMC11929827 (Scientific Reports, 2025).
